According to ChEMBL document CHEMBL5149984, “Discovery of HN37 as a Potent and Chemically Stable Antiepileptic Drug Candidate” (J Med Chem, 2021):

Key:
[1] = molecular target: T1, Potassium voltage-gated channel subfamily KQT member 4 (Homo sapiens) (UniProt P56696); test: Agonist activity at human KCNQ4 channel expressed in CHO cells assessed as shift of half voltage of maximal activation at 10 uM by patch clamp method; type: cell-based; conditions: filed as agonist
T1 sequence (whole entry): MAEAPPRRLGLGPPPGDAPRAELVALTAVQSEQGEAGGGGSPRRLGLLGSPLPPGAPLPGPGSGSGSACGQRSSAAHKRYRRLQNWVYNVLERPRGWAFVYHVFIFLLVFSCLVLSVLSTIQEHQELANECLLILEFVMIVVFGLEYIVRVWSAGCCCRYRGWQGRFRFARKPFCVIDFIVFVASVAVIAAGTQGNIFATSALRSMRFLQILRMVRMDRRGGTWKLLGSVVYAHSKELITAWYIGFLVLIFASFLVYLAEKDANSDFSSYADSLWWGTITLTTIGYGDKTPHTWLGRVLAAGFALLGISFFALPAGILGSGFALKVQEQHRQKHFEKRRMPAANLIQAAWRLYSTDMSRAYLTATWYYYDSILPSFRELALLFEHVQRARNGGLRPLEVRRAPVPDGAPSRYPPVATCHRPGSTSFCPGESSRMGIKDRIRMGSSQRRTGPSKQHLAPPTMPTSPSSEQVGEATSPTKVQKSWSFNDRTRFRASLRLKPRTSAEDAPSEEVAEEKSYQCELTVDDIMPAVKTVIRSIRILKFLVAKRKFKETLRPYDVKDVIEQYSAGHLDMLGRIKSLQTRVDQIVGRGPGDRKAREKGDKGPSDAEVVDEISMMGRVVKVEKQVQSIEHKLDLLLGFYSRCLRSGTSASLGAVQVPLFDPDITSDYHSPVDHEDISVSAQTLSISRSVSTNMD
How it was run: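 Whole-cell patch clamp at room temperature on CHO cells (DMEM/F12, 10% FBS) transiently co-transfected with EGFP and hKCNQ1, rKCNQ2, rKCNQ3 A278T, hKCNQ4 or hKCNQ5; KCNQ2/3 at 1:1 cDNA ratio. Pipette solution 145 mM KCl, 5 mM MgATP, pH 7.3; bath 140 mM NaCl, 5 mM KCl, pH 7.4, under perfusion. V1/2 from Boltzmann fits; I/I0 is current amplitude with versus without compound; n = 4−6.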

Mus musculus = test: Anticonvulsant activity in MES induced Kunming mouse model of seizure at 100 mg/kg, po; type: functional
How it was run: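 MES test in male KM mice. Compounds freshly suspended in 0.5% CMC-Na and given by gavage at 20 mL/kg; 160 V stimulus through ear clips. Protection scored as absence of hindlimb tonic extension; time course at 0.25, 0.5, 1 and 2 h, otherwise tested at 1 h. ED50 from dose−response by nonlinear regression; Fisher's exact test versus vehicle.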

CYP3A4 = CYP3A4 (Homo sapiens, UniProt P08684); test: Inhibition of human liver microsome CYP3A4 at 0.10 to 50 uM preincubated with NADPH for 0.5 hrs followed by substrate addition by LC-MS/MS method relative to control; type: ADME; conditions: liver microsomes, dose 0.1-50 µM
How it was run: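 Human liver microsomes preincubated 0.5 h with 0.10−50 μM compound, with or without NADPH, then CYP-specific probe substrates added (CYP3A4 with midazolam 1′-hydroxylation and with testosterone 6β-hydroxylation). Metabolites quantified by LC−MS/MS; % activity remaining computed against no-compound control. IC50 fitted by Probit model; ratio = IC50(−NADPH)/IC50(+NADPH).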

[2] = AUC(0 to t) in Sprague-Dawley rat at 6 mg/kg, po measured upto 24 hrs by LC-MS/MS method; type: ADME, organism-based; design: dose 6 mg/kg, time < 24 hrs, route po; conditions: in vivo
How it was run: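 Male SD rats (180−220 g) dosed orally at 2, 6 or 20 mg/kg in escalating fashion, handled as in the mouse study: 12 h fast, acetonitrile extraction of plasma, LC−MS/MS quantification. AUC0−t by trapezoidal method to the last measurable concentration.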

[3] = Tmax in Kunming mouse plasma at 5 mg/kg, po measured upto 24 hrs by LC-MS/MS method; type: ADME, organism-based
How it was run: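 Male KM mice (18–24 g), fasted 12 h before and 2 h after dosing, n = 3 per time point. Oral dose in 5% DMSO/5% Tween 80/90% saline; i.v. dose is that formulation diluted in saline with 1% Tween 80. Blood sampled 0.25–24 h after oral dosing, 0.083–24 h after i.v.; whole brain taken after oral dosing. Acetonitrile extraction with internal standard, LC-MS/MS.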

[4] = Oral bioavailability in Kunming mouse plasma at 5 mg/kg measured upto 24 hrs by LC-MS/MS method; type: ADME, organism-based
How it was run: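 Male KM mice (18−24 g) fasted 12 h before and 2 h after dosing, given 5 mg/kg orally in 5% DMSO/5% Tween 80/90% normal saline (n = 3 per time point). Aortic blood taken at 0.25–24 h and whole brain collected. Acetonitrile extraction with internal standard, then LC−MS/MS. Bioavailability calculated against the 2 mg/kg i.v. arm.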

[5] = Metabolic stability in mouse liver microsomes assessed as intrinsic clearance; type: ADME, Microsome; conditions: read-out: CLH
Brain = test: Anticonvulsant activity in MES induced Kunming mouse model of seizure assessed as EC50 in brain; type: functional, tissue-based
[6] = Tmax in Sprague-Dawley rat blood at 6 mg/kg, po measured upto 24 hrs by LC-MS/MS method; type: ADME, organism-based
How it was run: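 Male SD rats (180–220 g) dosed orally at 2, 6 and 20 mg/kg, handled like the mice: fasting, 5% DMSO/5% Tween 80/saline vehicle, acetonitrile extraction, LC-MS/MS of plasma. In a separate set at 6 mg/kg p.o., blood and brain were sampled together.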

CYP2C9 = CYP2C9 (Homo sapiens, UniProt P11712); test: Inhibition of human liver microsome CYP2C9 at 0.10 to 50 uM preincubated with NADPH for 0.5 hrs followed by substrate addition by LC-MS/MS method relative to control; type: ADME; conditions: liver microsomes, dose 0.1-50 µM
[7] = AUC(0 to t) in Sprague-Dawley rat blood at 6 mg/kg, po measured upto 24 hrs by LC-MS/MS method; type: ADME, organism-based; design: time < 24 hrs, dose 6 mg/kg, route po
How it was run: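 Separate experiment in male SD rats given 6 mg/kg orally; blood and brain concentrations measured concurrently. Samples extracted with acetonitrile (brain homogenized in 10 volumes acetonitrile and sonicated) and analysed by LC−MS/MS; AUC0−t by trapezoidal method.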

Cytochrome P450 1A2 = Cytochrome P450 1A2 (Homo sapiens, UniProt P05177); test: Time dependent inhibition of human liver microsome CYP1A2 preincubated for 0.5 hrs in presence of NADPH followed by substrate addition by LC-MS/MS method; type: ADME, microsomes
How it was run: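 Human liver microsomes preincubated 0.5 h with 0.10–50 μM test compound, with or without NADPH, then CYP-specific probe substrate added and incubation continued. Metabolite measured by LC-MS/MS; % activity remaining relative to no-compound control; IC50 fitted by Probit model. For CYP3A4, midazolam 1′-hydroxylation and testosterone 6β-hydroxylation were read separately.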

[8] = molecular target: Potassium voltage-gated channel subfamily KQT member 2/member 3 (Rattus norvegicus) (UniProt O88943+O88944); test: Potency index, ratio of retigabine EC50 to test compound EC50 for agonist activity at rat KCNQ2/3 channel expressed in CHO cells by patch clamp method; type: cell-based

Sequence of CYP3A4 (P08684 whole entry): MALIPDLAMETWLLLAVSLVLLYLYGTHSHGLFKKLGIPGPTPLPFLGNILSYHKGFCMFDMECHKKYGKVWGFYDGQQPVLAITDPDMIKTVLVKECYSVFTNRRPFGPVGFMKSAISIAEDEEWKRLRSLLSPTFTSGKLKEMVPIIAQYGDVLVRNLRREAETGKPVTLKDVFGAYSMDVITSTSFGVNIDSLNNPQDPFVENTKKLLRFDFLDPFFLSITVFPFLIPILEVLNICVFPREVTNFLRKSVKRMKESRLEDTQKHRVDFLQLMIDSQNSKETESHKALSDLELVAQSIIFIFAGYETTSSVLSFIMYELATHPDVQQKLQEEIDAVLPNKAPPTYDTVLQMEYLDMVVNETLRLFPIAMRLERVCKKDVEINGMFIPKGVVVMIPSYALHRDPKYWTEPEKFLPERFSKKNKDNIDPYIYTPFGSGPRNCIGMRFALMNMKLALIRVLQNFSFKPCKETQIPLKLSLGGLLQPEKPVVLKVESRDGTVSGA
Sequence of CYP2C9 (P11712 whole entry): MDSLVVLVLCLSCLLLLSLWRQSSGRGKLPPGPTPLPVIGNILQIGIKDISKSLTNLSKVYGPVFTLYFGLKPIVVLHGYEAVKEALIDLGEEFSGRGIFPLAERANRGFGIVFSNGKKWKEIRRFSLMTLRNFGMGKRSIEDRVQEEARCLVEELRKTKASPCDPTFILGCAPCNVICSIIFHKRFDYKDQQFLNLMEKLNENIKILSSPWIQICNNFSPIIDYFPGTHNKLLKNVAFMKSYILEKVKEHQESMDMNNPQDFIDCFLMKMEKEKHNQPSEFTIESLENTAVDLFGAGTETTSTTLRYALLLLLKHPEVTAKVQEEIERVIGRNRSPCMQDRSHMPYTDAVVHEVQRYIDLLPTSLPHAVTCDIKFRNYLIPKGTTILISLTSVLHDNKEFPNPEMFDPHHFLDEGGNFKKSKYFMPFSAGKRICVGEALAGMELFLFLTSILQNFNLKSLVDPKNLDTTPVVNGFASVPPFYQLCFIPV
Sequence of Cytochrome P450 1A2 (P05177 whole entry): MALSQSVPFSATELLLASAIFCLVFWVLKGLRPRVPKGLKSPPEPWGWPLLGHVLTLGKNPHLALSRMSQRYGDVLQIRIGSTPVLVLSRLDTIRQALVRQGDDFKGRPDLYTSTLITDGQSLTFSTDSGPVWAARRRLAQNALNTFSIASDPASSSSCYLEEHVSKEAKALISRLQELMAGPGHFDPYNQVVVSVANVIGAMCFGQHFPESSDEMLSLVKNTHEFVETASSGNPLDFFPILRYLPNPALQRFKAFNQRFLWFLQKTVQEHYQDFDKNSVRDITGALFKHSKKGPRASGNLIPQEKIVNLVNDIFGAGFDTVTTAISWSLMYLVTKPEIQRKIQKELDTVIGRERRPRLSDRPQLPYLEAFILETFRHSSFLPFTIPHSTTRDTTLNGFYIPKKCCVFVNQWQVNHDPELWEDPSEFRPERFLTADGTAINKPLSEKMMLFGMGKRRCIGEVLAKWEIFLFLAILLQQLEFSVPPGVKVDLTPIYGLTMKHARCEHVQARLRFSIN

For `CCOC(=O)Nc1ccc(NCc2ccc(F)cc2)cc1N` [EZOGABINE], the Activity [1] was -34.1 mV and the Activity (Mus musculus) was 87.5%.

For `C#CCN(Cc1ccc(F)cc1)c1cc(C)c(NC(=O)OC)c(C)c1`, the inhibition at 0.5 h, up to 50 µM (CYP3A4) was < 25%, the AUC(0-t) at 24 h [2] was 1130 ng·h/mL and the Tmax [3] was 15 min. The bioavailability [4] was 24.2%, the CLint scaled [5] was 438 mL/min/kg and the EC50 (Brain) was 70 nM. For the same compound, the Tmax [6] was 15 min, the inhibition at 0.5 h, up to 50 µM (CYP2C9) was < 25% and the AUC(0-t) at 24 h [7] was 533 ng·h/mL. For the same compound, the IC50 (Cytochrome P450 1A2) was 2530 nM and the Ratio EC50 [8] was 125.
